Where no end group is shown, it is not given here. Me2 = dimethyl on the lysine side-chain amine
How the values were obtained:
[1] = tested on: GST 53BP1-TTD; assay: Biotinylated p53 peptide microarray binding of GST-tagged 53BP1 TTD; settings: biotinylated p53 peptides; four replicate array binding experiments
Method in brief: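 Biotinylated p53 C-terminal peptides (residues 366–390) printed on streptavidin-coated glass slides, then probed with GST-tagged 53BP1 TTD. Binding is shown as normalized mean intensity on a 0 (undetectable) to 1 (strong) scale from four replicate array experiments. Agreement between duplicate arrays was assessed by linear regression correlation.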

[2] = tested on: anti-p53K382me2 antibodies; assay: Dot-blot reactivity of anti-p53K382me2 antibody toward p53 peptides; type: binding, rabbit; settings: relative to p53K381acK382me2 peptide, residues 377–386
[3] = target: 53BP1 TTD, wild type (Homo sapiens, UniProt Q12888); assay: NMR binding to 53BP1 TTD; settings: 15N-labeled TTD, peptide titrated in
53BP1 TTD, wild type, sequence (Q12888 1484-1603 limits assumed): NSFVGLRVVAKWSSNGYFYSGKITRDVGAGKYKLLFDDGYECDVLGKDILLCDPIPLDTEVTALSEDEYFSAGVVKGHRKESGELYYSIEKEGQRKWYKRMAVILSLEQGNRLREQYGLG

[4] = tested on: p53K382me2 in U2OS cells; assay: Immunoblot of immunoprecipitated p53: anti-p53K382me2 reactivity; type: cell-based, human
Method in brief: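 Sub-confluent U2OS cells were grown in DMEM with 10% FBS and left untreated or given doxorubicin for 4 h. TSA (400 nM) was given for 1 h, in combined treatment added 3 h after doxorubicin. Cells were lysed in Tris pH 7.4/NaCl/Triton buffer with inhibitors. p53 was pulled down from 1 mg protein on DO-1 agarose overnight at 4 °C and eluted non-reducing at 70 °C. Blots were probed overnight at 4 °C with anti-K382me2 and a light-chain-specific secondary.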

[5] = tested on: p300/CBP at p53 target regions; assay: p300 ChIP-seq enrichment at p53 target regions; type: cell-based; settings: meta-analysis of public ChIP-seq data, mouse ES cells

Compound: p53K370me2: p53 CTD peptide dimethylated at K370 (SSHLK(Me2)SKKGQSTSRHKKLMFKTEGP; also: biotin label, position not given here)
- GST-TTD binding in peptide microarray (in words) [1]: more weakly

Compound: p53K382me2: p53 peptide dimethylated at K382 (residues 377–386; biotinylated 366–390 for microarray) (SSHLKSKKGQSTSRHKK(Me2)LMFKTEGP; also: biotin label, position not given here)
- anti-p53K382me2 antibody reactivity, fold weaker than with p53K381acK382me2 peptide [2]: 16 fold
- chemical shift changes in 1H,15N HSQC spectra of TTD (in words) [3]: most significant changes in the K382me2-binding cage

Compound: COc1cccc2c1C(=O)c1c(O)c3c(c(O)c1C2=O)C[C@@](O)(C(=O)CO)C[C@@H]3O[C@H]1C[C@H](N)[C@H](O)[C@H](C)O1 [doxorubicin]
- p53K382me2 level in immunoprecipitated p53 (in words) ([4]; doxorubicin 4 h (5 µg/mL in legend, 0.5 µg/mL in method)): increased substantially
- p300/CBP at p53 target regions (in words) [5]: enrichment of p300/CBP

Compound: p53K382me2K386ac: biotinylated p53 CTD peptide with K382me2 and K386ac (SSHLKSKKGQSTSRHKK(Me2)LMFK(Ac)TEGP; also: biotin label, position not given here)
- GST-TTD binding in peptide microarray (in words) [1]: recognizes

Compound: CC(/C=C/C(=O)NO)=C\[C@@H](C)C(=O)c1ccc(N(C)C)cc1 [TSA]
- p53K382me2 level under basal conditions (in words) ([4]; basal, with TSA 400 nM, 1 h): little p53K382me2 was present

Compound: p53K372me2: p53 CTD peptide dimethylated at K372 (SSHLKSK(Me2)KGQSTSRHKKLMFKTEGP; also: biotin label, position not given here)
- GST-TTD binding in peptide microarray (in words) [1]: more weakly

Source: article PMC4317571 (Structure (London, England : 1993), 2015)
